The results in this text go back to ChEMBL document CHEMBL1127290, “1-(2,5-Dimethoxy-4-(trifluoromethyl)phenyl)-2-aminopropane: a potent serotonin 5-HT2A/2C agonist” (J Med Chem, 1994).

For experiment [1], the target named is T1, 5-hydroxytryptamine receptor 2C (Mus musculus) (UniProt P34968).
T1 sequence (whole entry): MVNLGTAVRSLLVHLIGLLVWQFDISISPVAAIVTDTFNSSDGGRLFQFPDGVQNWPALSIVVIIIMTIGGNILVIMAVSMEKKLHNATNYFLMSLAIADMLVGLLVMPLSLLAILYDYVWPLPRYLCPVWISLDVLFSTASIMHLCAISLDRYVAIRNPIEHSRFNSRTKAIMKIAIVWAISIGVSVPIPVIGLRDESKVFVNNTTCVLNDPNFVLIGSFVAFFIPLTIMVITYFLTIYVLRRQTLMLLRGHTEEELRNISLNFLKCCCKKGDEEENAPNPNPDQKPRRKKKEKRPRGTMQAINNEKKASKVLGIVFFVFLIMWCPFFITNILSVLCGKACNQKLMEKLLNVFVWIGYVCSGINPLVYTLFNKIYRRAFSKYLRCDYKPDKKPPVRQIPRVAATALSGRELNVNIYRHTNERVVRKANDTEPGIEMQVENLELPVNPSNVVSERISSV
The experiment can be described thus: Percent of maximum stimulation of phosphatidylinositol turnover at cloned 5-hydroxytryptamine 2C receptor in A9 cells. The experiment is classed as functional, cell-based. The gist of the method: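 A9 cells expressing cloned 5-HT2C receptor, labelled 18 h with 1 μCi/mL [3H]inositol in inositol-free DMEM with dialysed serum. Compounds given 60 min with 10 mM LiCl in Krebs bicarbonate buffer, then [3H]inositol monophosphate accumulation measured. Expressed as % of the 5-HT (10^-5 M) maximum minus control. Vmax by nonlinear regression. Triplicates in three experiments, mean ± SE.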

Experiment [2] deals with 5-hydroxytryptamine receptor 2A (Mus musculus) (UniProt P35363). The experiment is described as follows: Percent of maximum stimulation of phosphatidylinositol turnover at cloned 5-hydroxytryptamine 2A receptor in 3T3 cells. The experiment is classed as functional, cell-based. The conditions noted are these: NIH3T3.
Sequence of 5-hydroxytryptamine receptor 2A (Mus musculus) (P35363 whole entry): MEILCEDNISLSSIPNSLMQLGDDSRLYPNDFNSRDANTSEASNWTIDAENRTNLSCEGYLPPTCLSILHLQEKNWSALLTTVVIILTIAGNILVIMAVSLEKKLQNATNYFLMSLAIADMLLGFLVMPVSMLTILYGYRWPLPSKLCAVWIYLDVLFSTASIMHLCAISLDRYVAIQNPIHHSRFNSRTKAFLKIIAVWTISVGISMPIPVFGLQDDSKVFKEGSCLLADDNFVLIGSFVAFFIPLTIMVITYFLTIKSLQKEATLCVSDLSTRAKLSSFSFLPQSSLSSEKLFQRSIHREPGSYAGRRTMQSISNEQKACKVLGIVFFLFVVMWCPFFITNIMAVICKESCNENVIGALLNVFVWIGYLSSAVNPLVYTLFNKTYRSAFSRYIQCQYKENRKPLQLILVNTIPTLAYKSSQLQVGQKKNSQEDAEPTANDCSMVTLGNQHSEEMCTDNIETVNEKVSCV

`COc1cc(C(F)(F)F)c(OC)cc1CC(C)N` (stereo unspecified): the K aff in experiment [1] stood at 43 nM; in experiment [2], 86 nM.
Taken in the same sequence, the figures for `COc1cc(C(F)(F)F)c(OC)cc1CCN` were 32 nM and 165 nM.
Taken in the same sequence, the figures for `COc1cc(CC(C)N)c(OC)cc1I` (stereo unspecified) were 43 nM and 119 nM.
